Experimental data: ChEMBL document CHEMBL4049390, “Combination of amino acid/dipeptide with ligustrazine-betulinic acid as antitumor agents” (Eur J Med Chem, 2017)

Assays:
[1] = system: A549; experiment: Antiproliferative activity against human A549 cells after 72 hrs by MTT assay; type: functional, cell-based; conditions: A549, 72 h
Procedure, shortened: (§1)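 MTT assay. Log-phase cells were seeded at 3×10^3 cells/well and left overnight, then exposed to serial dilutions of compound (DMSO solutions) for 72 h in RPMI 1640 with 10% heat-inactivated FBS at 37 °C, 5% CO2. MTT (5 mg/mL, 20 µL) was added for 4 h at 37 °C and the formazan dissolved in DMSO. A490 was read. % inhibition = (1 − sample OD/control OD)×100; IC50 is the 50% growth-inhibition concentration. Triplicates, n = 3 independent experiments.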

[2] = system: BGC-823; experiment: Antiproliferative activity against human BGC823 cells after 72 hrs by MTT assay; type: functional, cell-based; conditions: BGC-823, 72 h; procedure, shortened: as §1
[3] = system: HepG2; experiment: Antiproliferative activity against human HepG2 cells after 72 hrs by MTT assay; type: functional, cell-based; conditions: HepG2, 72 h; procedure, shortened: as §1
[4] = system: HeLa; experiment: Therapeutic index, ratio of IC50 for MDCK cells to IC50 for human HeLa cells
Procedure, shortened: (§2)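 Ratios were calculated from MTT IC50 values (72 h exposure, A490 read-out, n = 3). Potency index = cisplatin IC50 / compound IC50. Therapeutic index = MDCK IC50 / tumour-line IC50.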

[5] = Therapeutic index, ratio of IC50 for MDCK cells to IC50 for human A549 cells; procedure, shortened: as §2
[6] = Therapeutic index, ratio of IC50 for MDCK cells to IC50 for human HepG2 cells; procedure, shortened: as §2
[7] = Therapeutic index, ratio of IC50 for MDCK cells to IC50 for human BGC823 cells; procedure, shortened: as §2
[8] = system: HeLa; experiment: Antiproliferative activity against human HeLa cells after 72 hrs by MTT assay; type: functional, cell-based; procedure, shortened: as §1
[9] = system: MDCK; experiment: Antiproliferative activity against MDCK cells after 72 hrs by MTT assay; type: cell-based; conditions: Canis lupus familiaris; procedure, shortened: as §1
[10] = system: HT-29; experiment: Antiproliferative activity against human HT-29 cells after 72 hrs by MTT assay; type: functional, cell-based; conditions: HT-29, 72 h; procedure, shortened: as §1
[11] = Therapeutic index, ratio of IC50 for MDCK cells to IC50 for human HT-29 cells; procedure, shortened: as §2

Row | IC50 [1] | IC50 [2] | IC50 [3] | IC50 [8] | IC50 [10] | Compound | Ratio IC50 [4] | Ratio IC50 [5] | Ratio IC50 [6] | Ratio IC50 [7] | IC50 [9] | Ratio IC50 [11]
1 | 4080 nM | 2520 nM | 3390 nM | 2330 nM | 3560 nM | C=C(C)[C@@H]1CC[C@]2(C(=O)OCc3nc(C)c(C)nc3C)CC[C@]3(C)[C@H](CC[C@@H]4[C@@]5(C)CC[C@H](OC(=O)[C@H](C)NC(=O)[C@@H]6CCCN6)C(C)(C)[C@@H]5CC[C@]43C)[C@@H]12 | >10 | >10 | >10 | >10 | > 40000 nM | >10
2 | 2450 nM | 1490 nM | 2170 nM | 5570 nM | 4380 nM | C=C(C)[C@@H]1CC[C@]2(C(=O)OCc3nc(C)c(C)nc3C)CC[C@]3(C)[C@H](CC[C@@H]4[C@@]5(C)CC[C@H](OC(=O)[C@H](C)NC(=O)CN)C(C)(C)[C@@H]5CC[C@]43C)[C@@H]12 | >10 | >10 | >10 | >10 | > 40000 nM | >10
3 | 1260 nM | 2160 nM | 2390 nM | 2620 nM | 2640 nM | C=C(C)[C@@H]1CC[C@]2(C(=O)OCc3nc(C)c(C)nc3C)CC[C@]3(C)[C@H](CC[C@@H]4[C@@]5(C)CC[C@H](OC(=O)[C@@H](N)CCCCN)C(C)(C)[C@@H]5CC[C@]43C)[C@@H]12 | >10 | >10 | >10 | >10 | > 40000 nM | >10
